Most compounds without a hit are left out; they make up all but 3.5% or so of the library.
MrgX1 antag: antagonists of human MrgX1 receptor, primary screen, HEK293 cells, Fluo-4 calcium flux. BAM8-22 antagonism; active compounds read low. B-score at 10 µM. 310,000 tested, 1.3% active. AID 588676, 2011;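 active = calcium-response B-score plate-corrected more than 3 library SD below zero, starting fluorescence within 5 deviations, no agonist response on first addition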;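 also: peak minus trough fluorescence over baseline after final BAM8-22 challenge near maximal dose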
Target sequence (Q96LB2 whole entry, looked up): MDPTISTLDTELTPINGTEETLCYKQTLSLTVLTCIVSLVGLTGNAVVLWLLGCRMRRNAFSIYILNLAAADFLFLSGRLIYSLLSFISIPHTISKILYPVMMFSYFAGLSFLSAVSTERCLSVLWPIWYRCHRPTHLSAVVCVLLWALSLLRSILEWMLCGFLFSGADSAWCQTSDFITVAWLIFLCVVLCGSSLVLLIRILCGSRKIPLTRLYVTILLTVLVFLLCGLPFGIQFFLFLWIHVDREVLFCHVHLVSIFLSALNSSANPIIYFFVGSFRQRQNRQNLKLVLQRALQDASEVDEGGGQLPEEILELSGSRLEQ
RGS4 act: RGS4 potentiators or activators, primary screen, cell-based, HEK293 M3R inducible RGS4, calcium flux | B-score at 10 µM | 310,000 tested, 0.92% active | carbachol calcium flux Fluo4; active compounds read low;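 active = B-score of the integrated calcium signal more than 4 SD below the library mean, with starting fluorescence not abnormally high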;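 also: negative B-score means reduced calcium response which marks RGS4 activation or potentiation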
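Material: M3R-expressing HEK293 line, RGS4 induced by doxycycline | Schedule: Overnight RGS4 induction, 30 min dye load 37 °C, 20 min compound RT | Measured by: Fluo4 fluorescence kinetic imaging of calcium | Read-out: Integrated calcium ratio converted to B score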
RGS4 block: RGS4 inhibitors, primary screen, cell-based, HEK293 M3R inducible RGS4, calcium flux; Fluo-4 calcium flux; active compounds read high; triggered by carbachol at its EC20; 310,000 tested, 0.45% active; Regulator of G-protein signaling 4 (Homo sapiens), P49798; AID 463165, 2010; B-score at 10 µM;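 active = B-score, a plate-corrected calcium signal, over three deviations above library mean, with baseline fluorescence within five deviations of library mean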;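 also: RGS4 expression induced by doxycycline in cells with stable M3 receptor; B-score is computed from the integrated fluorescence ratio over baseline after carbachol; higher B-score means a larger calcium signal and so more RGS4 inhibition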
Target sequence (P49798 whole entry, looked up): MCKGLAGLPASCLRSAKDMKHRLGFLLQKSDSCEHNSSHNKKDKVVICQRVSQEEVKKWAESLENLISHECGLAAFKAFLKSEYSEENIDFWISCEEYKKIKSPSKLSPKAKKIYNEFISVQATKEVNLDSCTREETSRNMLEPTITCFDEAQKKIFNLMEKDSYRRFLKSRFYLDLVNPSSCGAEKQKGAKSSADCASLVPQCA
MrgX1 PAM: positive allosteric modulators of MrgX1, primary screen, HEK293 cells, Fluo-4 calcium flux; B-score at 10 µM; Mas-related G-protein coupled receptor member X1 (Homo sapiens), Q96LB2; FDSS; active compounds read high; 310,000 tested, 0.63% active;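 active = plate-corrected calcium response at least 3 library SD above typical, normal starting fluorescence, not activating the receptor alone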;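 also: compound read alongside a low EC10 to EC30 dose of BAM8-22 agonist; peak minus trough fluorescence over baseline measured at the second addition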
MrgX1 agonist: agonists of human MrgX1 receptor, primary screen, HEK293 cells, Fluo-4 calcium flux | Mas-related G-protein coupled receptor member X1 (Homo sapiens), Q96LB2 | Fluo-4 calcium fluorescence, agonist mode; active compounds read high | B-score at 10 µM | 310,000 tested, 0.44% active;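 active = calcium response B-score plate-corrected fluorescence ratio at least 3 library SD, with starting fluorescence B-score inside 5 SD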
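Assay system: stable human MrgX1 HEK293 cell line. Quantity: 15,000 cells per well. Schedule: cells plated overnight, dye loaded 0.5 h 37 °C, 0.5 h room temperature. Detection: Fluo-4 NW calcium-flux fluorescence, kinetic read. Read-out basis: peak-minus-minimum fluorescence over baseline, converted to B scores. Control set: positive and negative control wells on each plate.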
RGS4 inh valid: enhanced carbachol calcium response, M3R/RGS4 cells, RGS4 inhibitor project, cell-based, validation screen, HEK293 M3R/RGS4, calcium flux; shares compounds with RGS4 block; carbachol calcium Fluo-4 fluorescence; carbachol added at its EC20; 0 = buffer wells, 100 = carbachol control; calcium response, % at 10 µM; 1,700 tested, 65% active;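 active = duplicate-averaged calcium response above the buffer-only control mean plus 5 SD of those controls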;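 also: integrated fluorescence ratio F max minus min over baseline F0; higher response in RGS4-induced cells means RGS4 inhibition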
RGS4 uninduced: carbachol calcium response in non-induced M3R cells, confirmation, counter-screen for RGS4 inhibitor project, cell-based, HEK293 M3R; shares compounds with RGS4 block; carbachol calcium Fluo-4; submaximal (EC20) carbachol stimulus; buffer wells 0%, carbachol control wells 100%; activity (percent), % at 10 µM; 1,900 tested, 20% active; call rule not given here;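 also: RGS4 induction absent so cells express M3R without RGS4; higher means more calcium signal and flags a non-specific hit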
RGS4 inh ctr2: second RGS4 inhibitor counter-screen in uninduced cells lacking carbachol; AID 493001; shares compounds with RGS4 block; HEK293 M3R/RGS4 non-induced, Fluo-4 calcium, no carbachol; normalised: buffer wells 0%, carbachol wells 100%; 1,900 tested, 22% active; calcium response (agonist-mode artifact), % at 10 µM;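 active = duplicate-averaged calcium rise in uninduced cells above buffer wells' mean plus 5 SD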
Each line names hits and unclear results; the compound was inactive in the other large screens (follow-up assays come after a bar, where shown).

Cc1ccccc1OCc1nnc(SCC(=O)Nc2ccc3c(c2)oc2ccccc23)n1C	RGS4 block 5.1 | RGS4 inh valid 14.5% | RGS4 uninduced inactive | RGS4 inh ctr2 inactive
S=C(Nc1ccccc1)Nc1nc2ccccc2n1CCOc1ccc(Cl)cc1	RGS4 block 6.2 | RGS4 inh valid 16% | RGS4 uninduced 34% | RGS4 inh ctr2 inactive
Nn1c(Cc2cccc3ccccc23)nnc1SCCOc1ccc(Br)cc1	none | RGS4 inh valid inactive | RGS4 uninduced inactive | RGS4 inh ctr2 inactive
Cc1ccc(-c2nc3ncccn3c2Nc2ccccc2C)o1	none
CC(=O)Nc1cccc(NC=C(C#N)C#N)c1	none
COc1cc(C(C[N+](=O)[O-])c2c(-c3ccccc3)cc3ccccn23)cc(OC)c1OC (stereo not given)	none | RGS4 uninduced inactive | RGS4 inh ctr2 inactive
O=C(NCCCc1nc2ccccc2[nH]1)c1cccs1	none
Cc1nc(Nc2ccccc2)sc1C(=O)c1ccc(F)cc1	none
COc1ccc2[nH]c(=O)c(C(c3nnnn3CC3CCCO3)N3CCCCC3)cc2c1 (stereo not given)	none
COCCCNC(=O)Cn1cnc2sc(C)c(S(=O)(=O)N3CC(C)CC(C)C3)c2c1=O (stereo not given)	none
CCOC(=O)C(=O)N1CCN(c2cc3c(cc2[N+](=O)[O-])n(C)c(=O)n3C)CC1	none
COc1cc(CCC(=O)Nc2ccc(Br)c(C(F)(F)F)c2)cc(OC)c1OC	none
CCCN(C(=O)c1ccco1)c1nnc(-c2cccc(C)c2)s1	none
O=C(/C=C/NNC(=O)c1ccccc1)c1ccccc1	none | RGS4 uninduced inactive | RGS4 inh ctr2 inactive
Cc1ccc(C)c(N(CC(=O)NCc2ccco2)C(=O)CNS(=O)(=O)c2ccc(F)cc2)c1	none
CCOC(=O)c1c(CN(C)C)n(-c2ccc(C)cc2)c2cc(Br)c(O)cc12	none
O=C(O)C1CSC(c2ccccc2Cl)N1C(=O)c1ccc(Cl)cc1 (stereo not given)	none
COc1ccc2nc(C)cc(Nc3ccc(C)cc3)c2c1	none
COc1cc2cc(/C=C/C(=O)c3ccco3)c(Cl)nc2cc1OC	RGS4 block 8.1 | RGS4 inh valid 16% | RGS4 uninduced inactive | RGS4 inh ctr2 20%
c1cc2c3c(cccc3c1)C(N1CCCCC1)=N2	none
O=C(CN(Cc1ccc(F)cc1)C(=O)CCC(=O)Nc1ccccn1)NCc1ccco1	none
COCCNC(=O)c1cccc(OC2CCN(Cc3ccccc3C)CC2)c1	none
CN(C)/C=C(\C#N)c1nc2ccccc2[nH]1	none
COc1ccc(C2=Nn3c(nnc3-c3ccccc3OC)SC2)cc1OC	RGS4 block 8.2 | RGS4 inh valid 20% | RGS4 uninduced 34% | RGS4 inh ctr2 inactive
O=C(Nc1ccc(Br)cc1)c1cccc(S(=O)(=O)Nc2cnc3ccccc3c2)c1	RGS4 block 5.9 | RGS4 inh valid 16% | RGS4 uninduced inactive | RGS4 inh ctr2 inactive
Cc1ccc(S(=O)(=O)Nc2ccccc2-c2ccccc2NS(=O)(=O)c2ccc(C)cc2)cc1	none
